The nature of data set [1]: Cytotoxicity in African green monkey Vero E6 cells assessed as reduction in cell viability. Type of data set: cell-based, Vero C1008. Conditions: chlorocebus sabaeus.
Data set [2] can be described thus: Toxicity in Kunming mouse at 250 to 1000 mg/kg dosed via single oral gavage and measured on day 7 post treatment. Type of data set: organism-based. Conditions: in vivo. An outline of the steps: (§1)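 Kunming mice, 4 groups of n = 6 (3 male, 3 female). Fasted from 12 h before to 1 h after dosing. Single oral gavage of 250, 500 or 1000 mg/kg suspended in 0.5% CMC-Na, or vehicle alone. Followed for 7 days: survival, body weight before and at day 7. Day-7 blood taken for AST, ALT, urea nitrogen and creatinine.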

The nature of data set [3]: Cytotoxicity in MDCK cells assessed as reduction in cell viability. Type of data set: cell-based, Canis lupus familiaris. Conditions: dog.
The nature of data set [4]: Selectivity index, ratio of CC50 for cytotoxicity in African green monkey Vero E6 cells to EC50 for Antiviral activity against Zika virus infected in Vero E6 cells. The class given is toxicity, cell-based, Vero C1008. Conditions: read-out: Ratio CC50/EC50.
In data set [5] the test system is Hepatitis C virus. The data set is described as follows: Antiviral activity against HCV genotype 2a pseudoparticle infected in human Huh7.5 cells assessed as reduction in viral replication. The following applies: Hepacivirus hominis; subtype 2a. Type of data set: functional, organism-based. The gist of the method: (§2)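 Genotype 1b or 2a HCV pseudoparticles made by co-transfecting HEK 293T cells with envelope and luciferase-reporter HIV plasmids; input standardized by luciferase. Huh7.5 cells co-incubated with compound and HCVpp for 4 h at 37°C, washed, then luciferase read at 72 h.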

For data set [6], the system named is Hepatitis C virus. Description: Antiviral activity against HCV with wild type glycoprotein E1 infected in human Huh7.5 cells assessed as reduction in viral RNA levels incubated for 72 hrs by qRT-PCR analysis. Type of data set: functional, organism-based, Hepacivirus hominis. The following applies: Huh7.5, 72 h. The gist of the method: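 Huh7.5 cells seeded 24 h, then infected with wild-type (or mutant) HCV with compound added at the same time. Incubated 72 h. Intracellular HCV RNA measured by qRT-PCR, 2^-ΔCt method, normalized to GAPDH. Eight-step 1:5 serial dilutions in triplicate; EC50 by Reed & Muench; three independent experiments.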
(In general: In qPCR the cycle at which signal appears reflects the starting amount.)

Data set [7] concerns Hepatitis C virus. The data set is described as follows: Antiviral activity against HCV genotype 1b pseudoparticle infected in human Huh7.5 cells assessed as reduction in viral replication. Conditions: Hepacivirus hominis; subtype 1b. The class given is functional, organism-based. An outline of the steps: as §2
Data set [8] is described as follows: Drug level in Sprague-Dawley rat at 15 mg/kg, po measured after 72 hrs post dose by LC-MS/MS analysis. The class given is ADME, organism-based. The following applies: in vivo, read-out: Drug uptake. The gist of the method: (§3)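 Single dose to fasted (12 h) animals: oral gavage 15 mg/kg as suspension in 0.5% CMC-Na, or iv 5 mg/kg dissolved in citric acid buffer pH 5.0 with 2.5% DMSO. Jugular vein blood on heparin at 0.08 (iv only) to 72 h. Plasma assayed by LC-MS/MS; parameters from noncompartmental analysis.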

Data set [9] can be described thus: Clearance in Sprague-Dawley rat at 15 mg/kg, po measured after 0.08 to 72 hrs post dose by LC-MS/MS analysis. Conditions: in vivo. Type of data set: ADME, organism-based. An outline of the steps: as §3
Data set [10] in a line: Half life in beagle dog at 5 mg/kg, iv measured after 0.08 to 72 hrs post dose by LC-MS/MS analysis. The following applies: in vivo. Type of data set: ADME, organism-based, Canis lupus familiaris.
In data set [11] the test system is Hepatitis C virus. Description: Antiviral activity against HCV expressing NS3 A156T mutant by qRT-PCR analysis based by Reed-Muench method. Type of data set: functional, organism-based, Hepacivirus hominis. An outline of the steps: (§4)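 Huh7.5 cells seeded at 3×10^4/cm², infected 24 h later with wild-type or mutant HCV stock while compound or solvent was added at the same time. Intracellular HCV RNA measured by qRT-PCR at 72 h, normalised to GAPDH, 2^-ΔCT method. EC50 by Reed & Muench from eight-step 1:5 serial dilutions, triplicate wells.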

Data set [12] in a line: Drug level in Sprague-Dawley rat at 5 mg/kg, iv measured after 72 hrs post dose by LC-MS/MS analysis. The class given is ADME, organism-based. The following applies: in vivo, read-out: Drug uptake. The gist of the method:
as §3

Data set [13] is described as follows: Cmax in Sprague-Dawley rat at 15 mg/kg, po measured after 0.08 to 72 hrs post dose by LC-MS/MS analysis. Conditions: in vivo. The arrangement: dose 15 mg/kg, route oral. The class given is ADME, organism-based. An outline of the steps:
as §3

A short description of data set [14]: Drug level in beagle dog at 15 mg/kg, po measured after 24 hrs post dose by LC-MS/MS analysis. Type of data set: ADME, organism-based, Canis lupus familiaris. Conditions: in vivo, read-out: Drug uptake. The gist of the method:
as §3

Data set [15] can be described thus: Selectivity index, ratio of CC50 for cytotoxicity in human Huh7.5 cells assessed as reduction in cell viability incubated for 96 hrs by MTT assay to EC50 for antiviral activity against HCV J6/JFH/JC1 infected in human Huh7.5 cells incubated for 72 hrs by In-Cell Western assay. The class given is toxicity, cell-based. Conditions: read-out: Ratio CC50/EC50. The gist of the method: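 HCVcc (MOI=0.1) infected Huh7.5 cells co-treated with eight-step 1:5 serial dilutions, triplicate wells. After 72 h, fixed, permeabilized, and stained for HCV Core and GAPDH with IR-dye secondaries. Core normalized to GAPDH. CC50 came from MTT at 96 h in uninfected Huh7.5 cells. EC50/CC50 were derived by Reed & Muench, mean ± SD of three independent experiments.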

Data set [16] is described as follows: Half life in Sprague-Dawley rat at 5 mg/kg, iv measured after 0.08 to 72 hrs post dose by LC-MS/MS analysis. The following applies: in vivo. Type of data set: ADME, organism-based. An outline of the steps: as §3
The subject of data set [17] is Hepatitis C virus. The data set is described as follows: Synergistic antiviral activity against HCV infected in human Huh7.5 cells assessed as reduction in HCV core protein level by measuring (q) value at 0.1 uM in presence of 0.016 nM daclatasvir incubated for 72 hrs by Western blot assay based Webb method relative to control. The class given is functional, Hepacivirus hominis. The gist of the method: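 Huh7.5 cells in 6-well plates were infected with HCV in the presence of 0.1 μM test compound combined with simeprevir 0.025 μM, sofosbuvir 0.1 μM or daclatasvir 0.016 nM. Western blot at 72 h gave HCV core protein relative to actin, normalized to control. q calculated by Webb's method (q<1 antagonism, =1 addition, >1 synergy); over 3 independent experiments.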
(A western blot detects proteins with antibodies after separation by electrophoresis.)

Data set [18] is described as follows: AUC (0 to 72 hrs) in Sprague-Dawley rat at 15 mg/kg, po measured after 0.08 to 72 hrs post dose by LC-MS/MS analysis. The class given is ADME, organism-based. The arrangement: dose 15 mg/kg, time < 72 hr, route oral. Conditions: in vivo. The gist of the method: as §3
A short description of data set [19]: Toxicity in Kunming mouse assessed as effect on […] level at 250 to 1000 mg/kg dosed via single oral gavage and measured on day 7 post treatment. The class given is organism-based. Conditions: in vivo. The gist of the method:
as §1

A short description of data set [20]: Toxicity in Kunming mouse assessed as effect on ALT level at 250 to 1000 mg/kg dosed via single oral gavage and measured on day 7 post treatment. The following applies: in vivo. Type of data set: organism-based. The gist of the method:
as §1

A short description of data set [21]: Oral bioavailability in Sprague-Dawley rat at 5 mg/kg measured after 0.08 to 72 hrs after dose by LC-MS/MS analysis. Type of data set: ADME, organism-based. Conditions: in vivo.
Data set [22] can be described thus: Cytotoxicity in African green monkey Vero cells assessed as reduction in cell viability. The class given is cell-based. The following applies: chlorocebus sabaeus.
Data set [23] can be described thus: Toxicity in Kunming mouse assessed as effect on AST level at 250 to 1000 mg/kg dosed via single oral gavage and measured on day 7 post treatment. The class given is organism-based. Conditions: in vivo. An outline of the steps:
as §1

Data set [24] relates to Hepatitis C virus. Description: Antiviral activity against HCV with glycoprotein E1 F291V mutant infected in human Huh7.5 cells assessed as reduction in viral RNA levels incubated for 72 hrs by qRT-PCR analysis. Type of data set: functional, organism-based, Hepacivirus hominis. The gist of the method:
as §4

The CC50 is the concentration at which the toxic effect on the cells reaches its halfway point. The term EC50 denotes the concentration needed to bring the measured effect to its halfway point. By CL/F is commonly meant the apparent clearance, not corrected for the fraction that reaches the circulation. What is called half-life is the time needed for the level to fall by half in the phase considered. For orientation: Cmax means the maximum level reached in the sampled fluid or tissue. One may read the AUC(0-t) as the area under the concentration-time curve up to a stated or last time point. For orientation: bioavailability means dose-corrected exposure relative to a reference, in per cent.

With `CN(C)CCN(C)c1ccc(C#N)c(CN2CCN(c3ccc(Cl)cc3)CC2)c1`, the cytotoxic concentration (CC50) in data set [1] was determined as 18400 nM; in data set [3], 4280 nM; in [22], 22200 nM. The same compound registered an MTD at 7 day in data set [2] greater than 1000 mg/kg. The selectivity ratio in data set [4] was 3; in data set [15] it was 111 to 154. Further, the Activity entry in the data set on Hepatitis C virus [5] is “Dose-dependent effect”; in the data set on Hepatitis C virus [7], “Dose-dependent effect”; in data set [19] it was “Non-Toxic”; in data set [20], “Non-Toxic”; in data set [23], “Non-Toxic”. In addition, the EC50 in the data set with Hepatitis C virus [6] stood at 6 nM; in the data set with Hepatitis C virus [11], 1.9 nM; in the data set with Hepatitis C virus [24], 120 nM. Besides, the concentration at 72 h in [8] amounted to 13.7 ng/mL; in [12], 9.2 ng/mL. Also, the apparent clearance CL/F in [9] was 37.4 mL/min/kg. For the same compound, the half-life was 7.28 h in data set [10] and 14.3 h in data set [16]. The compound further returned a Cmax in data set [13] of 501 ng/mL. Further, the concentration at 24 h in data set [14] was 15.6 ng/mL. The Ratio with Hepatitis C virus [17] turned out to be 1.27. Further, the AUC(0-t) at 72 h in [18] came to 9590 ng·h/mL. Also, the bioavailability in data set [21] amounted to 39%.

The record behind these values is ChEMBL document CHEMBL4613269, “2-((4-Arylpiperazin-1-yl)methyl)benzonitrile Derivatives as Orally Available Inhibitors of Hepatitis C Virus with a Novel Mechanism of Action” (J Med Chem, 2020).
